This data set is described as follows: Toxicity liver stage against HepG2, at 10uM. Format: cell-based. More on the design: test concentration 10 uM, cell line HepG2-A16-CD81EGFP. Conditions: human, HepG2-A16-CD81EGFP cells; read-out: INHIBITION
The essentials: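 Uninfected HepG2-A16-CD81EGFP cells, 3 × 10^3 per well, 1536-well, plated on prespotted compound at 10 μM final, parasite-free screening media added to match infected plates; puromycin 10 μM positive, DMSO 0.5% negative; run in parallel with 48 h PbLuc assay at 37 °C, 5% CO2; viability by CellTiter-Glo luminescence, normalized to controls.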
Turning to `Cc1cccc(-c2noc([C@@H]3C[C@@H](O)CN3Cc3ccc(CO)o3)n2)c1`, the cytotoxicity at 10 µM amounted to 7.38%.
Turning to `CC(C)(C)c1cc(C[C@H]2CNCC[C@H]2CC(=O)N2CCCCC2)no1`, the cytotoxicity at 10 µM was -1.91%.
Turning to `CCSc1ccccc1C(=O)NCC1CCN(Cc2ccsc2)CC1`, the cytotoxicity at 10 µM is -8.44%.
The figure for `O=C(c1ccnnc1)N1CCO[C@H]2[C@H](Oc3cccnc3)CC[C@@H]21` is 8.39%; for `O=C(O)c1nnn(Cc2cccc(C(F)(F)F)c2)c1-c1ccncc1` it is 1.93%; for `CCCn1nc(C)c(CN(CCN(C)C)Cc2ccccn2)c1C` it is -0.641%.
As for `CN([C@@H]1CCC[C@@H](n2ccnc2)[C@@H]1O)S(=O)(=O)c1cn(C)cn1`, the figure is 0.57%; as for `CN1CCC(c2cncc(Cl)n2)CC1`, 0.752%; as for `CCCc1cc(C(=O)N[C@@H]2CCC[C@@H](N3CCCC3)[C@@H]2O)no1`, -2.48%.
As for `Cc1cnc(-c2nc(O)c3c(n2)CN(C(=O)C2CCOC2)CC3)cn1` (centres undefined), the figure is -6.76%; as for `CC(=O)N1CCCC1c1cccc(Cc2ccc(F)cc2)n1` (centres undefined), -1.98%.
With `Cc1ncc(CNC(=O)CCc2cccc(F)c2)c(C2CCCN2C)n1` (centres undefined), the cytotoxicity at 10 µM is -6.82%.
The figure for `Cc1ccc(C)c(-n2nnnc2SCN2CCCCC2=O)c1` is -47.3%; for `CN(Cc1cc(Cl)c2c(c1)OCO2)Cc1cscn1` it is -2.76%; for `COC(=O)NCC(=O)N(C)Cc1csc(C)n1` it is 2.33%.
As for `CN(C)C1CCCN(C(=O)NCCc2cc(F)ccc2F)C1` (centres undefined), the figure is -1.05%; as for `Cc1ccc(NC(=O)NC(C)(C)c2noc(C)n2)cc1`, 12.6%.
As to `CN(C)c1ccnc(N2CCC(NCCOc3ccccc3)CC2)n1`, the cytotoxicity at 10 µM is -4.99%.
As for `O=C(Nc1ccccc1OC1CCOC1)c1cc[nH]n1` (centres undefined), the cytotoxicity at 10 µM is -1.57%.
Take `COCCN(C(=O)c1c[nH]c2ncccc12)C1CCCC1`: the cytotoxicity at 10 µM is -3.08%.
As for `COc1ccccc1-c1noc(CNc2ccc(F)cc2OCCO)n1`, the figure is -37.7%; as for `CCC(C)Oc1cc(C(=O)Nc2nc(C)ns2)ccn1` (centres undefined), -1.02%.
On to `CC(C)c1ccc(-n2cc(O)c(C(=O)O)n2)cc1`, for which the cytotoxicity at 10 µM was -42.4%.
As for `NC(=O)N1CCCN(C2CCCCc3ccccc32)CC1` (centres undefined), the figure is -43.9%.
Take `Cc1cc(C(=O)N2CCn3cc(CN4CCCC4)nc3C2)no1`: the cytotoxicity at 10 µM is -79.3%.
Take `N#Cc1cccc(N2CC3(CCN(C(=O)C4CC=CC4)C3)CC2=O)c1` (centres undefined): the cytotoxicity at 10 µM was 1.77%.
Regarding `Fc1cccc(-c2n[nH]cc2-c2nc(CN3CCOCC3)no2)c1`, the cytotoxicity at 10 µM was -7.58%.
On to `COCCN1CC(c2nc(CSC)no2)CCC1=O` (centres undefined), for which the cytotoxicity at 10 µM is -7.74%.
In the case of `Cc1[nH]nc(CCC(=O)N2CCOC(CCc3ccccc3)C2)c1C` (centres undefined), the cytotoxicity at 10 µM is -10.8%.
As for `O=C(Nc1ccccc1OCCc1ccccn1)NC1CCOCC1`, the figure is 2.43%; as for `Cc1ccc(C)c(OCCNC(=O)[C@@H]2CCCCN2)c1`, 0.997%; as for `CC(C)CN1CCCn2nc(CNC(=O)NC(C)(C)C)cc2C1`, -4.54%.
Consider `O=C(Cn1c(=O)oc2ccccc21)N1Cc2cnn(CCO)c2C1`, for which the cytotoxicity at 10 µM is 0.154%.
For `O=C(C1CCCO1)N1CCC(n2cc(-c3ccsc3)nn2)CC1` (centres undefined), the cytotoxicity at 10 µM is -4.18%.
Take `c1nc(CN2CCCC(Cc3ccc(NC4CCCC4)nn3)C2)c[nH]1` (centres undefined): the cytotoxicity at 10 µM was found to be 3.6%.
As for `Cc1nc(Cn2c3c(ccc2=O)CC(NC(C)C)CC3)cs1` (centres undefined), the figure is 6.39%.
`Cc1cc(N(C)C)nc(C2CCCNC2)n1` (centres undefined): the cytotoxicity at 10 µM is -3.55%.
As for `CN1CCO[C@@H]2CN(S(=O)(=O)c3cccnc3)C[C@@H]2C1`, the figure is 6.17%.
The figure for `Cc1noc(C)c1CN1C[C@@H]2COC[C@H](C(=O)N3CCOCC3)[C@@H]2C1` is -70%.

For the origin of these results see ChEMBL document CHEMBL4513216, “Probing the Open Global Health Chemical Diversity Library for Multistage-Active Starting Points for Next-Generation Antimalarials” (ACS Infect Dis, 2020).
